Test results: ChEMBL document CHEMBL5338733, “Heterobifunctional Ligase Recruiters Enable pan-Degradation of Inhibitor of Apoptosis Proteins” (J Med Chem, 2023)
Calls of active or inactive are those of the source. No cut-off for these calls is given here.

How the values were obtained:
[1] = molecular target: T1, von Hippel-Lindau disease tumor suppressor/E3 ubiquitin-protein ligase XIAP (Homo sapiens) (UniProt P98170+P40337); experiment: PROTAC activity at VHL/IAP in human MM1.S cells assessed as induction of XIAP degradation at 100 nM incubated for 3 hrs by diaPASEF-based analysis; type: cell-based
Procedure, shortened: (§1)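 MM.1S cells treated with DMSO or 0.1 μM for 3 h (four biological replicates); urea lysis, reduction/alkylation, LysC then trypsin digestion, diaPASEF on timsTOF Pro2; label-free quantification, missing values imputed from Gaussian distribution, log2 fold change vs DMSO with limma statistics.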

[2] = molecular target: T2, von Hippel-Lindau disease tumor suppressor/Baculoviral IAP repeat-containing protein 3 (Homo sapiens) (UniProt Q13489+P40337); experiment: PROTAC activity at VHL/IAP in human MM1.S cells assessed as induction of cIAP2 degradation at 1 uM incubated for 16 hrs followed by drug wash-out for 72 hrs by western blot analysis; type: cell-based
Procedure, shortened: (§2)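 MM.1S cells given a single exposure to 1 μM, then compound washed out and protein followed up to 72 h by immunoblot with densitometry.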

[3] = molecular target: T3, von Hippel-Lindau disease tumor suppressor/Baculoviral IAP repeat-containing protein 2 (Homo sapiens) (UniProt Q13490+P40337); experiment: PROTAC activity at VHL/IAP in human MM1.S cells assessed as induction of cIAP1 degradation at 0.1 uM measured after 3 hrs by western blot analysis; type: cell-based
Procedure, shortened: (§3)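 Time course in MM.1S cells at 0.1 μM; protein levels at sampled time points by immunoblot (SDS-PAGE, PVDF, ECL) with densitometry.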

[4] = molecular target: T3, von Hippel-Lindau disease tumor suppressor/Baculoviral IAP repeat-containing protein 2 (Homo sapiens); experiment: PROTAC activity at VHL/IAP in human MM1.S cells assessed as induction of cIAP1 degradation at 100 nM incubated for 3 hrs by diaPASEF-based analysis; type: cell-based; procedure, shortened: as §1
[5] = molecular target: T4, von Hippel-Lindau disease tumor suppressor/IAP (Homo sapiens) (UniProt P98170+Q13489+Q13490+P40337); experiment: PROTAC activity at VHL/IAP in human MM1.S cells assessed as induction of VHL19 degradation at 1 uM incubated for 16 hrs followed by drug wash-out for 72 hrs by western blot analysis; type: cell-based; procedure, shortened: as §2
[6] = molecular target: T2, von Hippel-Lindau disease tumor suppressor/Baculoviral IAP repeat-containing protein 3 (Homo sapiens); experiment: PROTAC activity at VHL/IAP in human MM1.S cells assessed as induction of cIAP2 degradation pretreated for 1 hr with ubiquitin-activating inhibitor, MLN7243 followed by incubation with drug for 3 hrs by western blot analysis; type: cell-based
[7] = molecular target: T3, von Hippel-Lindau disease tumor suppressor/Baculoviral IAP repeat-containing protein 2 (Homo sapiens); experiment: PROTAC activity at VHL/IAP in human MM1.S cells assessed as induction of cIAP1 degradation incubated for 16 hrs by western blot analysis; type: cell-based
Procedure, shortened: (§4)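 MM.1S cells treated 16 h at 0.1 or 1 μM (or concentration series); lysed, SDS-PAGE, PVDF immunoblot, ECL; densitometry normalized to loading control and DMSO; average of ≥3 independent experiments, DC50 from n = 4 repeats where derived.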

[8] = molecular target: T1, von Hippel-Lindau disease tumor suppressor/E3 ubiquitin-protein ligase XIAP (Homo sapiens); experiment: PROTAC activity at VHL/IAP in human MM1.S cells assessed as induction of XIAP degradation at 0.1 uM measured after 3 hrs by western blot analysis; type: cell-based; procedure, shortened: as §3
[9] = molecular target: T4, von Hippel-Lindau disease tumor suppressor/IAP (Homo sapiens); experiment: PROTAC activity at VHL/IAP in human MM1.S cells assessed as induction of VHL30 degradation at 0.1 uM measured after 6 hrs by western blot analysis; type: cell-based; procedure, shortened: as §3
[10] = molecular target: T4, von Hippel-Lindau disease tumor suppressor/IAP (Homo sapiens); experiment: PROTAC activity at VHL/IAP in XIAP knock-out human MM1.S cells assessed as induction of VHL30 degradation at 0.1 uM incubated for 16 hrs by western blot analysis; type: cell-based
Procedure, shortened: (§5)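 Cas9-expressing MM.1S cells transduced with sgRNA against cIAP1, cIAP2 or XIAP (control sgRNA luciferase; ≥95% transduction by FACS at 48 h); treated 0.1 μM for 16 h; VHL30 measured by immunoblot (SDS-PAGE, PVDF, ECL) with densitometry.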

[11] = molecular target: T4, von Hippel-Lindau disease tumor suppressor/IAP (Homo sapiens); experiment: PROTAC activity at VHL/IAP in cIPA2 knock-out human MM1.S cells assessed as induction of VHL30 degradation at 0.1 uM incubated for 16 hrs by western blot analysis; type: cell-based; procedure, shortened: as §5
[12] = molecular target: T3, von Hippel-Lindau disease tumor suppressor/Baculoviral IAP repeat-containing protein 2 (Homo sapiens); experiment: PROTAC activity at VHL/IAP in human MM1.S cells assessed as induction of cIAP1 degradation pretreated for 1 hr with ubiquitin-activating inhibitor, MLN7243 followed by incubation with drug for 3 hrs by western blot analysis; type: cell-based
[13] = molecular target: T2, von Hippel-Lindau disease tumor suppressor/Baculoviral IAP repeat-containing protein 3 (Homo sapiens); experiment: PROTAC activity at VHL/IAP in human MM1.S cells assessed as induction of cIAP2 degradation at 0.1 uM measured after 3 hrs by western blot analysis; type: cell-based; procedure, shortened: as §3
[14] = molecular target: T4, von Hippel-Lindau disease tumor suppressor/IAP (Homo sapiens); experiment: PROTAC activity at VHL/IAP in cIPA1 knock-out human MM1.S cells assessed as induction of VHL30 degradation at 0.1 uM incubated for 16 hrs by western blot analysis; type: cell-based; procedure, shortened: as §5
[15] = molecular target: T2, von Hippel-Lindau disease tumor suppressor/Baculoviral IAP repeat-containing protein 3 (Homo sapiens); experiment: PROTAC activity at VHL/IAP in human MM1.S cells assessed as induction of cIAP2 degradation incubated for 16 hrs by western blot analysis; type: cell-based; procedure, shortened: as §4
[16] = molecular target: T3, von Hippel-Lindau disease tumor suppressor/Baculoviral IAP repeat-containing protein 2 (Homo sapiens); experiment: PROTAC activity at VHL/IAP in human MM1.S cells assessed as induction of cIAP1 degradation at 1 uM incubated for 16 hrs followed by drug wash-out for 72 hrs by western blot analysis; type: cell-based; procedure, shortened: as §2
[17] = molecular target: T3, von Hippel-Lindau disease tumor suppressor/Baculoviral IAP repeat-containing protein 2 (Homo sapiens); experiment: PROTAC activity at VHL/IAP in human MM1.S cells assessed as induction of cIAP1 degradation pretreated for 1 hr with proteasome inhibitor, MG132 followed by incubation with drug for 3 hrs by western blot analysis; type: cell-based
[18] = molecular target: T2, von Hippel-Lindau disease tumor suppressor/Baculoviral IAP repeat-containing protein 3 (Homo sapiens); experiment: PROTAC activity at VHL/IAP in human MM1.S cells assessed as induction of cIAP2 degradation pretreated for 1 hr with proteasome inhibitor, MG132 followed by incubation with drug for 3 hrs by western blot analysis; type: cell-based
[19] = test system: SU-DHL-6; experiment: Cytotoxicity against human SU-DHL-6 cells assessed as reduction in cell viability measured after 96 hrs in presence of TNF-alpha by CellTiter-Glo luminescent assay; type: functional, cell-based; settings: SU-DHL-6, 96 h
Procedure, shortened: (§6)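 Cells seeded with compound at indicated concentrations ± TNF-α 1 ng/mL, incubated 96 h at 37 °C; viability by CellTiter-Glo luminescence, normalized to DMSO control; mean ± SD of biological triplicates. NCI-H929 cultured in RPMI-1640/10% FBS with 2-mercaptoethanol and sodium pyruvate; other lines in RPMI-1640/10% FBS, 37 °C, 5% CO2.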

[20] = molecular target: T1, von Hippel-Lindau disease tumor suppressor/E3 ubiquitin-protein ligase XIAP (Homo sapiens); experiment: PROTAC activity at VHL/IAP in human MM1.S cells assessed as induction of XIAP degradation at 1 uM incubated for 16 hrs followed by drug wash-out for 72 hrs by western blot analysis; type: cell-based; procedure, shortened: as §2
[21] = molecular target: T1, von Hippel-Lindau disease tumor suppressor/E3 ubiquitin-protein ligase XIAP (Homo sapiens); experiment: PROTAC activity at VHL/IAP in human MM1.S cells assessed as induction of XIAP degradation pretreated for 1 hr with ubiquitin-activating inhibitor, MLN7243 followed by incubation with drug for 3 hrs by western blot analysis; type: cell-based
[22] = molecular target: T1, von Hippel-Lindau disease tumor suppressor/E3 ubiquitin-protein ligase XIAP (Homo sapiens); experiment: PROTAC activity at VHL/IAP in human MM1.S cells assessed as induction of XIAP degradation pretreated for 1 hr with proteasome inhibitor, MG132 followed by incubation with drug for 3 hrs by western blot analysis; type: cell-based
[23] = molecular target: T4, von Hippel-Lindau disease tumor suppressor/IAP (Homo sapiens); experiment: PROTAC activity at VHL/IAP in human MM1.S cells assessed as induction of VHL30 degradation at 1 uM incubated for 16 hrs followed by drug wash-out for 72 hrs by western blot analysis; type: cell-based; procedure, shortened: as §2
[24] = molecular target: T4, von Hippel-Lindau disease tumor suppressor/IAP (Homo sapiens); experiment: PROTAC activity at VHL/IAP in human MM1.S cells assessed as induction of VHL30 degradation incubated for 16 hrs by western blot analysis; type: cell-based; settings: dose 0.0001-1 µM; procedure, shortened: as §4
[25] = molecular target: T1, von Hippel-Lindau disease tumor suppressor/E3 ubiquitin-protein ligase XIAP (Homo sapiens); experiment: PROTAC activity at VHL/IAP in human MM1.S cells assessed as induction of XIAP degradation at 1 uM incubated for 16 hrs followed by drug wash-out for 72 hrs and later treated with VHL inhibitor, VH298 by western blot analysis; type: cell-based
[26] = test system: NCI-H929; experiment: Cytotoxicity against human NCI-H929 cells assessed as reduction in cell viability measured after 96 hrs in presence of TNF-alpha by CellTiter-Glo luminescent assay; type: functional, cell-based; settings: NCI-H929, 96 h; procedure, shortened: as §6
[27] = molecular target: T1, von Hippel-Lindau disease tumor suppressor/E3 ubiquitin-protein ligase XIAP (Homo sapiens); experiment: PROTAC activity at VHL/IAP in human MM1.S cells assessed as induction of XIAP degradation incubated for 16 hrs by western blot analysis; type: cell-based; procedure, shortened: as §4

T3 sequence (P40337 whole entry, looked up): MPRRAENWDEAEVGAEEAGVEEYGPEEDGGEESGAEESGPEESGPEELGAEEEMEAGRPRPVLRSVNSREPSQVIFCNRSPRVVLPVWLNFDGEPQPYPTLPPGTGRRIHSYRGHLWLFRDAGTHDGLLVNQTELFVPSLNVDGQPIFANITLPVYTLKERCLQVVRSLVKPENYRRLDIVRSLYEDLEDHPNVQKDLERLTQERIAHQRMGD
T3 sequence (Q13490 whole entry, looked up): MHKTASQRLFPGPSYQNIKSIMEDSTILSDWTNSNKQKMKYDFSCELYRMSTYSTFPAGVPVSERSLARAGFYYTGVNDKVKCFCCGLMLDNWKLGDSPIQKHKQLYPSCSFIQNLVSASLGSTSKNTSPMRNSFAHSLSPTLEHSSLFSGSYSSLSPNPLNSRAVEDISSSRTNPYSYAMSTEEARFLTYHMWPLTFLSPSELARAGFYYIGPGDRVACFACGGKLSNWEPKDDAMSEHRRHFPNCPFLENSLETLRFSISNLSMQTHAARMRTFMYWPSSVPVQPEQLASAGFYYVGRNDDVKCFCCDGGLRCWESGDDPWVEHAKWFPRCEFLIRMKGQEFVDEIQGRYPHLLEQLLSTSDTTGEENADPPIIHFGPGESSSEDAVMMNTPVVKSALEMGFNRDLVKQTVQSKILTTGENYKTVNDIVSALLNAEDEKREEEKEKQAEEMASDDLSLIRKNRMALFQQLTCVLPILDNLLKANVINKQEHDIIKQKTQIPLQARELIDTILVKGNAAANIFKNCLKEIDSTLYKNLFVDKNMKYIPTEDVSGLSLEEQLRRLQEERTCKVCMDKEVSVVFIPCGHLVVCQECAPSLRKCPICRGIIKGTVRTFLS
T1 sequence (P40337 whole entry, looked up): as the sequence (P40337 whole entry, looked up) above
T1 sequence (P98170 whole entry, looked up): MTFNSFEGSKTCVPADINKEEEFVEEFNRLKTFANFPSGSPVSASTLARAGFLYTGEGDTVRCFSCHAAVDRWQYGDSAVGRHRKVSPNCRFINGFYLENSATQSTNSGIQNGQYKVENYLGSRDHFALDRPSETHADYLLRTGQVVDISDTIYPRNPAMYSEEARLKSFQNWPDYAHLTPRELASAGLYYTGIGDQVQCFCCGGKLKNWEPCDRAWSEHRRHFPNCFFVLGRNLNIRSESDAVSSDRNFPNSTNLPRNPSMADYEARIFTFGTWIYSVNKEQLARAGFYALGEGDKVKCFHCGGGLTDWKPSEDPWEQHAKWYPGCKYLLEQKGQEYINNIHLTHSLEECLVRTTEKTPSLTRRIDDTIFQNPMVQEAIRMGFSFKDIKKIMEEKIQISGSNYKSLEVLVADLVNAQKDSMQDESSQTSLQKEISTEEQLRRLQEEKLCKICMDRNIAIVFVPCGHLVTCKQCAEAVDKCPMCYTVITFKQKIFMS
T2 sequence (P40337 whole entry, looked up): as the sequence (P40337 whole entry, looked up) above
T2 sequence (Q13489 whole entry, looked up): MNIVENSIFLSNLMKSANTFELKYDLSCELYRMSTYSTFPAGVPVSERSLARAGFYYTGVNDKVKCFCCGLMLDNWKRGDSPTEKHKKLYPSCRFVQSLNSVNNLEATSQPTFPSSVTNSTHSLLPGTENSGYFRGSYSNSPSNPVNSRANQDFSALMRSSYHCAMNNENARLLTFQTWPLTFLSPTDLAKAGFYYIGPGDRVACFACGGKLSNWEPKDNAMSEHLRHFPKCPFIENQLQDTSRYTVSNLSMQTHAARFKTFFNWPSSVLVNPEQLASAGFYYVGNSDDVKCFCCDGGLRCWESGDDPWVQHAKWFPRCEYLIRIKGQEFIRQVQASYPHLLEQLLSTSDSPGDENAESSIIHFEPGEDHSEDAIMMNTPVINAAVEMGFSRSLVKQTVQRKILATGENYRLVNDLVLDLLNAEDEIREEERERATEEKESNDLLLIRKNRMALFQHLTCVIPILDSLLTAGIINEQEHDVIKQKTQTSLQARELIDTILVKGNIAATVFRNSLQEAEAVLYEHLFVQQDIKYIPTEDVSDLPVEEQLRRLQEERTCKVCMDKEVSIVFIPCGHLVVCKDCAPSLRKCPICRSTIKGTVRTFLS
T4 sequence (P40337 whole entry, looked up): as the sequence (P40337 whole entry, looked up) above
T4 sequence (P98170 whole entry, looked up): as the sequence (P98170 whole entry, looked up) above
T4 sequence (Q13489 whole entry, looked up): as the sequence (Q13489 whole entry, looked up) above
T4 sequence (Q13490 whole entry, looked up): as the sequence (Q13490 whole entry, looked up) above

CN[C@@H](C)C(=O)N[C@H](C(=O)N1C[C@@H](Oc2cccc(OCCCCC(=O)N[C@H](C(=O)N3C[C@H](O)C[C@H]3C(=O)N[C@@H](C)c3ccc(-c4scnc4C)cc3)C(C)(C)C)c2)C[C@H]1C(=O)N[C@@H]1CCCc2ccccc21)C1CCCCC1
Activity [1]: Active | Activity [2]: Active | Activity [3]: 100% | Activity [4]: Active | Activity [5]: inactive | Activity [6]: inactive | Activity [7]: Dose-Dependent Effect | Activity [8]: 100% | Activity [9]: Active | Activity [10]: Active | Activity [11]: Active | Activity [12]: inactive | Activity [13]: 100% | Activity [14]: Active | Activity [15]: Dose-Dependent Effect | Activity [16]: Active | Activity [17]: inactive | Activity [18]: inactive | IC50 [19]: 1.6 nM | Activity [20]: Active | Activity [21]: inactive | Activity [22]: inactive | Activity [23]: inactive | Activity [24]: Dose-Dependent Effect | Activity [25]: inactive | IC50 [26]: 8 nM | Activity [27]: Dose-Dependent Effect
